Experimental data as given in ChEMBL document CHEMBL1158505, “Phenolics from Glycyrrhiza glabra roots and their PPAR-gamma ligand-binding activity” (Bioorg Med Chem, 2010).
Active and inactive are the calls of the source. The calls are words filed in the database; no cut-off is given here.

Target: T1, Peroxisome proliferator-activated receptor gamma (Homo sapiens) (UniProt P37231)
T1 sequence (whole entry): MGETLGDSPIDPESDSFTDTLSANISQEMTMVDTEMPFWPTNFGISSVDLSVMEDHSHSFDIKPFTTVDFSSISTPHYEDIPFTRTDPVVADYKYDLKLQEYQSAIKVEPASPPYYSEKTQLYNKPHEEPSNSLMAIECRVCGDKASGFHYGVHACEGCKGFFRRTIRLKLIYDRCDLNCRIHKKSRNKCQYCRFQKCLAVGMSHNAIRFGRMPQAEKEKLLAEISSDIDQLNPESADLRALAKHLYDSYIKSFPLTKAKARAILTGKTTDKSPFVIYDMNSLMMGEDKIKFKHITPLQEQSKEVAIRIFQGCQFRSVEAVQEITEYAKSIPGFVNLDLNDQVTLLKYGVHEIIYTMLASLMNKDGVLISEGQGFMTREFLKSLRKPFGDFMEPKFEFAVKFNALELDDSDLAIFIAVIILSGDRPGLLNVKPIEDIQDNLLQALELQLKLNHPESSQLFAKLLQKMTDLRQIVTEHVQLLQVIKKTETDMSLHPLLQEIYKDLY
Test: Binding affinity to human recombinant […] expressed in african green monkey CV1 cells coexpressing GAL4-luc reporter by microplate scintillation counter
Format: cell-based
Details: CV-1
Summary of the method: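 GAL4-PPAR-γ chimera reporter assay in CV-1 monkey kidney cells seeded at 6 × 10³ cells/well in DMEM with 10% FBS and ascorbic acid, 37 °C, 5% CO2, 24 h. Cells transfected with pM-hPPAR-γ and p4×UASg-tk-luc, then 24 h later given DMEM with 10% charcoal-treated FBS plus sample (2 or 10 μg/mL; final DMSO 0.1%) for 24 h. Luciferase luminescence expressed relative to DMSO control; n = 4.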

Activity	SMILES
Active	COc1cc(O)ccc1/C=C/C(=O)c1ccc(O)cc1
Active	CC(C)=CCc1cc([C@H]2Oc3cc(O)ccc3C(=O)[C@@H]2O)ccc1O
Active	CC(C)=CCc1cc2c(=O)cc(-c3ccc(O)cc3)oc2cc1O
Active	CC1(C)C=Cc2c(ccc3cc(-c4ccc(O)cc4O)c(=O)oc23)O1
Active	CC1(C)C=Cc2c(ccc(-c3coc4cc(O)ccc4c3=O)c2O)O1
Active	CC(C)=CCc1cc([C@@H]2CC(=O)c3ccc(O)c(CC=C(C)C)c3O2)ccc1O
Active	CC1(C)C=Cc2c(ccc3c2OC[C@H]2c4ccc(O)cc4O[C@@H]32)O1
Active	CC(C)=CCc1c(O)ccc([C@@H]2COc3c(ccc(O)c3CC=C(C)C)C2)c1O
Active	CC1(C)C=Cc2c(ccc3c2OC[C@@H](c2cc(C=O)c(O)cc2O)C3)O1
Active	CC(C)=CCc1c(O)cc(O)c2c(=O)c(-c3ccc(O)c(O)c3)coc12
Active	COc1ccc([C@@H]2COc3cc(O)ccc3C2)c(O)c1O
Active	CC(C)=CCc1cc([C@@H]2CC(=O)c3ccc4c(c3O2)C=CC(C)(C)O4)ccc1O
